ChEMBL document CHEMBL1152414, “Synthesis, antimalarial activity and cytotoxicity of substituted 3,6-diphenyl-[1,2,4,5]tetraoxanes” (Bioorg Med Chem, 2009)

Experiments:
[1] = Selectivity index, ratio of IC50 for african green monkey (Cercopithecus aethiops) Vero cells to IC50 for chloroquine-sensitive Plasmodium falciparum D6; assay type: toxicity, cell-based; settings: read-out: Ratio IC50
Method in brief: (§1)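 Selectivity index is Vero cytotoxicity IC50 (Neutral Red, 48 h) divided by P. falciparum D6 or W2 IC50 (parasite LDH, 72 h).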

[2] = tested on: Plasmodium falciparum; experiment: Antimalarial activity after 72 hrs against chloroquine-resistant Plasmodium falciparum W2 by Malstat LDH activity; assay type: functional, organism-based; settings: W2, 72 h
Method in brief: (§2)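 P. falciparum (D6 or W2) infected red cell suspension at 2% parasitemia and 2% hematocrit in RPMI 1640 with 10% human serum and amikacin, added to serially diluted samples. Incubated 72 h at 37 °C under 90% N2/5% O2/5% CO2. Parasite LDH read with Malstat reagent and NBT/PES, acetic acid stop, 650 nm. IC50 taken from dose-response curves; artemisinin and chloroquine run as controls.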

[3] = tested on: Plasmodium falciparum; experiment: Antimalarial activity after 72 hrs against chloroquine-sensitive Plasmodium falciparum D6 by Malstat LDH activity; assay type: functional, organism-based; settings: D6, 72 h; method in brief: as §2
[4] = Selectivity index, ratio of IC50 for african green monkey (Cercopithecus aethiops) Vero cells to IC50 for chloroquine-resistant Plasmodium falciparum W2; assay type: toxicity, cell-based; settings: read-out: Ratio IC50; method in brief: as §1
[5] = tested on: Vero; experiment: Cytotoxicity against african green monkey Vero cells upto 16.72 uM after 48 hrs by neutral red assay; assay type: cell-based; settings: chlorocebus sabaeus
Method in brief: (§3)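 Vero monkey kidney cells seeded at 25,000 cells/well and grown 24 h, then exposed to samples at several concentrations for 48 h. Viable cells counted by Neutral Red uptake. IC50 taken from dose-response curves; doxorubicin run as positive control.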

[6] = tested on: SK-MEL; experiment: Cytotoxicity human SK-MEL cells upto 30 uM after 48 hrs by neutral red assay; assay type: cell-based
[7] = Cytotoxicity pig LLC-PK11 cells upto 30 uM after 48 hrs by neutral red assay; assay type: cell-based, Sus scrofa; settings: llc-pk11, 48 h
[8] = tested on: KB; experiment: Cytotoxicity human KB cells upto 30 uM after 48 hrs by neutral red assay; assay type: cell-based
[9] = tested on: Vero; experiment: Cytotoxicity against african green monkey Vero cells upto 30 uM after 48 hrs by neutral red assay; assay type: cell-based; settings: chlorocebus sabaeus; method in brief: as §3
[10] = tested on: SK-OV-3; experiment: Cytotoxicity human SKOV3 cells upto 30 uM after 48 hrs by neutral red assay; assay type: cell-based; settings: sk-ov-3, 48 h
[11] = tested on: BT-549; experiment: Cytotoxicity human BT549 cells upto 30 uM after 48 hrs by neutral red assay; assay type: cell-based; settings: bt-549, 48 h

Structure (SMILES)	selectivity ratio [1]	IC50 [2] [nM]	IC50 [3] [nM]	selectivity ratio [4]	Activity [5]	Activity [6]	Activity [7]	Activity [8]	Activity [9]	Activity [10]	Activity [11]
CCCc1ccc(C2OOC(c3ccc(C(C)C)cc3)OO2)cc1 (stereo not drawn)	> 15.4	800	960	> 18.3	Non-toxic						
CCc1ccc(C2OOC(c3cccc(C)c3)OO2)cc1 (stereo not drawn)	> 47.6	560	350	> 29.8	Non-toxic						
Cc1cccc(C2OOC(c3ccccc3C)OO2)c1 (stereo not drawn)	> 17	1360	1030	> 12.9	Non-toxic						
Cc1ccc(C2OOC(c3ccc(C=O)cc3)OO2)cc1 (stereo not drawn)					Non-toxic						
COc1ccc(C2OOC(c3ccc(C(C)(C)C)cc3)OO2)cc1 (stereo not drawn)	> 26.4	640	540	> 22.7	Non-toxic						
COc1ccc(C2OOC(c3ccc(C)cc3)OO2)cc1 (stereo not drawn)	> 21.6	1080	760	> 15.4	Non-toxic						
CCCc1ccc(C2OOC(c3ccc(OC)cc3)OO2)cc1 (stereo not drawn)	> 15.8	660	940	> 22.7	Non-toxic						
CCN(CC)CCCC(C)Nc1ccnc2cc(Cl)ccc12 (stereo not drawn) [CHLOROQUINE]					Non-toxic						
CC(C)(C)c1ccc(C2OOC(c3ccc(C(C)(C)C)cc3)OO2)cc1 (stereo not drawn)	> 6.1	3930	2190	> 3.4	Non-toxic						
Cc1ccc(C2OOC(c3ccccc3)OO2)cc1 (stereo not drawn)	> 19.8	1080	930	> 17	Non-toxic						
Cc1cccc(C2OOC(c3ccccc3)OO2)c1 (stereo not drawn)	> 36.8	460	500	> 39.7	Non-toxic						
CCc1ccc(C2OOC(c3ccc(C)cc3)OO2)cc1 (stereo not drawn)	> 43.6	450	380	> 36.7	Non-toxic						
CCc1ccc(C2OOC(c3ccc(C(C)C)cc3)OO2)cc1 (stereo not drawn)	> 34	570	450	> 26.4	Non-toxic						
COc1ccc(C2OOC(c3ccc(C(C)C)cc3)OO2)cc1 (stereo not drawn)	> 1.9	5690	7900	> 2.6	Non-toxic						
CC(C)c1ccc(C2OOC(c3ccc(C(C)C)cc3)OO2)cc1 (stereo not drawn)	> 21.6	1030	670	> 14	Non-toxic	Non-toxic	Non-toxic	Non-toxic	Non-toxic	Non-toxic	Non-toxic
CCCCc1ccc(C2OOC(c3ccc(CCCC)cc3)OO2)cc1 (stereo not drawn)	> 3.7	4770	3650	> 2.8	Non-toxic						
CCCc1ccc(C2OOC(c3ccc(C)cc3)OO2)cc1 (stereo not drawn)	> 7.9	1060	1990	> 14.9	Non-toxic						
Cc1ccc(C2OOC(c3ccc(C(C)(C)C)cc3)OO2)cc1 (stereo not drawn)	> 25.1	790	600	> 19	Non-toxic						
CCCc1ccc(C2OOC(c3ccc(C(C)(C)C)cc3)OO2)cc1 (stereo not drawn)	> 3.4	2630	4090	> 5.3	Non-toxic						
CCc1ccc(C2OOC(c3ccc(C(C)(C)C)cc3)OO2)cc1 (stereo not drawn)	> 2.6	3650	5480	> 4	Non-toxic						
CCCc1ccc(C2OOC(c3ccc(CCC)cc3)OO2)cc1 (stereo not drawn)	> 23.8	760	610	> 19	Non-toxic	Non-toxic	Non-toxic	Non-toxic	Non-toxic	Non-toxic	Non-toxic
CCc1ccc(C2OOC(c3ccc(CC)cc3)OO2)cc1 (stereo not drawn)	> 15.9		990	> 15.9	Non-toxic	Non-toxic	Non-toxic	Non-toxic	Non-toxic	Non-toxic	Non-toxic
Cc1ccc(C2OOC(c3cccc(C)c3)OO2)cc1 (stereo not drawn)	> 25.1	1030	670	> 17	Non-toxic						
Cc1ccc(C2OOC(c3ccc(C(C)C)cc3)OO2)cc1 (stereo not drawn)	> 26.4	770	590	> 20.9	Non-toxic						
C[C@@H]1CC[C@H]2[C@@H](C)C(=O)O[C@@H]3O[C@@]4(C)CC[C@@H]1[C@]32OO4 [ARTEMISININ]	> 476	15		> 1400	Non-toxic						
CC(C)c1ccc(C2OOC(c3ccc(C(C)(C)C)cc3)OO2)cc1 (stereo not drawn)	> 1	9340	13900	> 1.5	Non-toxic						
COc1ccc(C2OOC(c3cccc(C)c3)OO2)cc1 (stereo not drawn)	> 39.7	620	420	> 26.4	Non-toxic						
Cc1ccc(C2OOC(c3ccccc3C)OO2)cc1 (stereo not drawn)	> 5.7	2200	3050	> 7.9	Non-toxic						
